Experimental data taken from publication PMC4002258 (Biochimica et biophysica acta, 2013).
Values joined by “and” are separate entries in the source; they are usually repeats but may differ in a detail not shown here. Identical values can stand only once. Marks after values point to notes of the source that are not given here.

Tests used:
Assay type in all cases: biochemical
[1] = target: human recombinant core 1 β1,3-Gal-transferase (C1GalT) (Homo sapiens, UniProt Q9NS00); assay: C1GalT glycosyltransferase assay; settings: for C1GalT activity (%): acceptor substrate 0.5 mM, 0.5 mM GalNAcα-Bn set to 100%
[2] = target: T1, human recombinant core 3 β1,3-GlcNAc-transferase (C3GnT) (Homo sapiens, UniProt Q6ZMB0); assay: C3GnT glycosyltransferase assay; settings: for C3GnT activity (%): acceptor substrate 0.5 mM, 0.5 mM GalNAcα-Bn set to 100%; for Vmax / Km: C3GnT; for Vmax: acceptor substrate; for Km: apparent KM for acceptor substrate
T1 sequence (Q6ZMB0 32-384 limits assumed): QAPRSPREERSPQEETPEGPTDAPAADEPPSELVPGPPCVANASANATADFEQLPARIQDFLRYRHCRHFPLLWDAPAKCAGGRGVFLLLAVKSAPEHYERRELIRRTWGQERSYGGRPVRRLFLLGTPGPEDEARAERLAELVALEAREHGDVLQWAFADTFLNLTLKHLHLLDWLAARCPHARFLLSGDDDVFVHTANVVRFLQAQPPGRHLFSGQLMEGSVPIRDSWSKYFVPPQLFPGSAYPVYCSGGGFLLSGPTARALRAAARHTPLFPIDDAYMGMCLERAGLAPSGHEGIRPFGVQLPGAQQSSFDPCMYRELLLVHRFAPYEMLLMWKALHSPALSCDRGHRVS

[3] = target: T2, human recombinant core 2 β1,6-GlcNAc-transferase (C2GnT1) (Homo sapiens, UniProt Q02742); assay: C2GnT1 glycosyltransferase assay; settings: for C2GnT1 activity (%): acceptor substrate 0.5 mM, 0.5 mM Galβ1–3GalNAcα-pnp set to 100%
T2 sequence (Q02742 33-428 limits assumed): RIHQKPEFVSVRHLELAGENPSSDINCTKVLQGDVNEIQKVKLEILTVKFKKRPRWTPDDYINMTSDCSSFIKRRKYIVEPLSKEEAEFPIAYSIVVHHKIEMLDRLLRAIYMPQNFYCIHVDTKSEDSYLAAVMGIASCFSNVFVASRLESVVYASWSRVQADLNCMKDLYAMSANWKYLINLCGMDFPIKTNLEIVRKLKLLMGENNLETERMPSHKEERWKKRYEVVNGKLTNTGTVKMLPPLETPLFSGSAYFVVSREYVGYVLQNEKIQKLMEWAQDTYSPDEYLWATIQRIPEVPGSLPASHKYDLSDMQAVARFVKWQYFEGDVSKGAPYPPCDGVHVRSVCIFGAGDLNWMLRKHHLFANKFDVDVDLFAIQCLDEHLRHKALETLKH

[4] = target: T3, human recombinant core 2/4 β1,6-GlcNAc-transferase (C2GnT2) (Homo sapiens, UniProt O95395); settings: for C2GnT2 activity (%): acceptor substrate 0.5 mM, 0.5 mM Galβ1–3GalNAcα-pnp set to 100%
T3 sequence (O95395 27-438): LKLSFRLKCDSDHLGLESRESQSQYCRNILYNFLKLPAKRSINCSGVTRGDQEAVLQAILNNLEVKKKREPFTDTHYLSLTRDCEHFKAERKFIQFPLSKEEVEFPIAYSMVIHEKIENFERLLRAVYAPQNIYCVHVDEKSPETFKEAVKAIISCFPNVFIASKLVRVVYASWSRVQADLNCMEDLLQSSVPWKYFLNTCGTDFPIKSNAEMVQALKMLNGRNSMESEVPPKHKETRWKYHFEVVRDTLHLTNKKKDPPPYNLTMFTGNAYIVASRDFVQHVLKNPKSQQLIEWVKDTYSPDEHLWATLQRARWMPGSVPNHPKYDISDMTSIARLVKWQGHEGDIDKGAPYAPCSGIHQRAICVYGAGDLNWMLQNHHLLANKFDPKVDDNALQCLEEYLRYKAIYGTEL

[5] = target: T1, human recombinant core 3 β1,3-GlcNAc-transferase (C3GnT); assay: Inhibition of C3GnT; settings: inhibitor 0.5 mM, 0.5 mM GalNAcα-Bn acceptor
Procedure, shortened: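 His-tagged human C3GnT from Sf9 cells, Ni2+-NTA purified, 0.003 mg protein per assay. Inhibitor at acceptor concentration unless indicated. Incubated 1 h at 37 °C, then cold-water stop. AG1×8 anion exchange; eluate counted by scintillation.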

[6] = target: T2, human recombinant core 2 β1,6-GlcNAc-transferase (C2GnT1); assay: Inhibition of C2GnT1; settings: inhibitor 0.5 mM, 0.5 mM Galβ1–3GalNAcα-pnp acceptor

Chain of human recombinant core 1 β1,3-Gal-transferase (C1GalT) (Q9NS00 30-363 limits assumed): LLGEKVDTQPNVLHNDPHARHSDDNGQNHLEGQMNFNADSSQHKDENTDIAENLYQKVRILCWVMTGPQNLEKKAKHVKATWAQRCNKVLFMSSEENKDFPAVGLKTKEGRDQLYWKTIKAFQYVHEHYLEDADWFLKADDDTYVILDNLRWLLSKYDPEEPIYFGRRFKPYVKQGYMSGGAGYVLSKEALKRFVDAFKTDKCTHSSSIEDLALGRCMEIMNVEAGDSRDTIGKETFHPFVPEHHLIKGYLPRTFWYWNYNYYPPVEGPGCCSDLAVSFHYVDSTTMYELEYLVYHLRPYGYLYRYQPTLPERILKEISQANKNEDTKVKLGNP

Compound | C1GalT activity (%) [1] | C3GnT activity (%) [2] | also measured
OC[C@H]1O[C@H](OCc2ccccc2)C[C@@H](O)[C@H]1O [2-Deoxy-Galα-Bn] | <1% | <1% | 
CCCC(=O)N[C@H]1[C@@H](OCc2ccccc2)O[C@H](CO)[C@H](O)[C@@H]1O [2-N-Butyryl-GalNα-Bn, benzyl 2-butanamido-2-deoxy-α-D-galactoside] | <1% | <1% | C2GnT1 activity (%) [3]: <1%; C2GnT2 activity (%) [4]: <1%; C3GnT Inhibition (%) [5]: did not inhibit; C2GnT1 Inhibition (%) [6]: did not inhibit
CCC(=O)N[C@H]1[C@@H](OCc2ccccc2)O[C@H](CO)[C@H](O)[C@@H]1O [2-N-Propionyl-GalNα-Bn] | 60% | 62% | 
CC(=O)N[C@@H]1C[C@@H](O)[C@@H](CO)O[C@@H]1OCc1ccccc1 [3-Deoxy-GalNAcα-Bn] | <1% | <1% | C2GnT1 activity (%) [3]: <1%; C2GnT2 activity (%) [4]: <1%
CCO[C@H]1[C@@H](O)[C@@H](CO)O[C@H](OCc2ccccc2)[C@@H]1NC(C)=O [3-O-Ethyl-GalNAcα-Bn] | <1% | <1% | 
CCCO[C@H]1[C@@H](O)[C@@H](CO)O[C@H](OCc2ccccc2)[C@@H]1NC(C)=O [3-O-Propyl-GalNAcα-Bn] | <1% | <1% | 
CC(=O)N[C@H]1[C@@H](OCc2ccccc2)O[C@H](CO)C[C@@H]1O [4-Deoxy-GalNAcα-Bn] | <1% | <1% | 
CC(=O)N[C@H]1[C@@H](OCc2ccccc2)O[C@H](CO[C@@H]2O[C@H](CO)[C@@H](F)[C@H](O)[C@H]2NC(C)=O)[C@H](O)[C@@H]1O [4-F-4-Deoxy-GlcNAcβ1–6-GalNAcα-Bn] | 88% | <1% | 
CC(=O)N[C@H]1[C@@H](OCc2ccccc2)O[C@H](C)[C@H](O)[C@@H]1O [6-Deoxy-GalNAcα-Bn] | 68% | <1% | 
CC(=O)N[C@H]1[C@@H](OCc2ccccc2)O[C@H](COCCCC2CO2)[C@H](O)[C@@H]1O (stereo partly shown) [6-O-(4,5-Anhydro)pentyl-GalNAcα-Bn] | 191% | <1% | 
CC(=O)N[C@H]1C(O)O[C@H](CO)[C@H](O)[C@@H]1O (stereo partly shown) [GalNAc, reference compound] | 6% | <1% | 
CC(=O)N[C@H]1[C@@H](OCc2ccccc2)O[C@H](CO)[C@H](O)[C@@H]1O [GalNAcα-Bn, reference compound] | 100 ^a % | 100 ^b % | Vmax ([1]; C1GalT, acceptor substrate): 0.14 µmol/h/mg; Km ([1]; C1GalT, apparent KM for acceptor substrate): 800 µM; Vmax [2]: 0.95 µmol/h/mg; Km [2]: 3000 µM; C2GnT1 activity (%) [3]: <1%; C2GnT2 activity (%) [4]: <1%
[Cl][Mn][Cl] [Mn^2+, MnCl2] |  |  | C1GalT activity with cofactor/additive ([1]; 12.5 mM metal ion or EDTA, Mn2+ taken as 100%): 100%; EC50 ([1]; read-out: MnCl2 concentration for half-maximal C1GalT activity): 250 µM; reduction of C2GnT1 activity ([3]; 12.5 mM in the assay): 61%; reduction of C2GnT2 activity ([4]; 12.5 mM in the assay, core 1 or core 3 substrates): 83–85%
A-(GalNAcα)T |  | 15% | 
AHGVT-(GalNAcα)SAPDTRPAPGSTAPPA | 39% | 15% | C2GnT1 activity (%) [3]: <1%; C2GnT2 activity (%) [4]: <1%
Ac-GHA-(GalNAcα)TSLPVTG-NH2 | 564% | 22% | 
Ac-V-(GalNAcα)TP-NH2 | 71% | 36% | 

The next lines start with results.

C1GalT activity (%) [1] | C3GnT activity (%) [2] | Compound | also measured
<1% | <1% | CC(=O)NC1C(OP(=O)(O)OP(=O)(O)OCCCCCCCCCCCOc2ccccc2)OC(CO)C(O)C1O (stereo not shown) [GalNAcα-O-PO3-PO3-(CH2)11-O-Ph] | 
102% | 153% | C=C(C)C1CC=C(CO[C@H]2O[C@H](CO)[C@H](O)[C@H](O)[C@H]2NC(C)=O)CC1 (stereo partly shown) [GalNAcα-perillyl] | Vmax [2]: 0.4 µmol/h/mg and 0.40 µmol/h/mg; Km [2]: 300 µM
181% | 37% | CC(=O)N[C@H]1[C@@H](Oc2ccccc2)O[C@H](CO)[C@H](O)[C@@H]1O [GalNAcα-phenyl] | 
204% | 88% | CC(=O)N[C@H]1[C@@H](Oc2ccc([N+](=O)[O-])cc2)O[C@H](CO)[C@H](O)[C@@H]1O [GalNAcα-pnp] | 
<1% | <1% | CC(=O)N[C@H]1[C@H](OCc2ccccc2)O[C@H](CO)[C@@H](O[C@@H]2O[C@H](CO)[C@H](O)[C@H](O)[C@H]2NC(C)=O)[C@@H]1O [GalNAcβ1–4GlcNAcβ-Bn] | 
<1% | <1% | CC(=O)N[C@H]1[C@@H](OCc2ccccc2)O[C@H](C)[C@H](O)[C@@H]1O[C@@H]1O[C@H](CO)[C@H](O)[C@H](O)[C@H]1O [Galβ1–3(6-deoxy)GalNAcα-Bn] | C2GnT1 activity (%) [3]: <1%; C2GnT2 activity (%) [4]: <1%
38% | <1% | CC(=O)N[C@H]1[C@H](OC[C@H]2O[C@H](Oc3ccccc3[N+](=O)[O-])[C@H](NC(C)=O)[C@@H](O)[C@H]2O)O[C@H](CO)[C@@H](O[C@@H]2O[C@H](CO)[C@H](O)[C@H](O)[C@H]2O)[C@@H]1O [Galβ1–4GlcNAcβ1–6GalNAcα-onp] | 
<1% | <1% | CC(=O)N[C@H]1[C@H](OC[C@H]2O[C@H](Oc3ccc4ccccc4c3)[C@H](O)[C@@H](O)[C@H]2O)O[C@H](CO)[C@@H](O[C@@H]2O[C@H](CO)[C@H](O)[C@H](O)[C@H]2O)[C@@H]1O [Galβ1–4GlcNAcβ1–6Galα-(2-naphthyl)] | 
63% | <1% | CC(=O)N[C@H]1[C@@H](OCc2ccccc2)O[C@H](CO[C@@H]2O[C@H](CO)[C@@H](O[C@@H]3O[C@H](CO)[C@H](O)[C@H](O)[C@H]3O)[C@H](O)[C@H]2O)[C@H](O)[C@@H]1O [Galβ1–4Glcβ1–6GalNAcα-Bn] | 
30% | <1% | CC(=O)N[C@H]1[C@@H](OCc2ccccc2)O[C@H](CO[C@@H]2O[C@H](CO)[C@H](O)[C@H](O)[C@H]2O)[C@H](O)[C@@H]1O [Galβ1–6GalNAcα-Bn] | 
74% | <1% | CC(=O)N[C@H]1[C@@H](OCc2ccccc2)O[C@H](CO[C@@H]2O[C@H](CO)[C@@H](O)[C@H](O)[C@H]2NC(C)=O)[C@H](O)[C@@H]1O [GlcNAcβ1–6-GalNAcα-Bn] | C2GnT1 activity (%) [3]: <1%; C2GnT2 activity (%) [4]: <1%
<1% | <1% | [2H]C([2H])([2H])O[C@@H]1O[C@H](CO[C@@H]2O[C@H](CO)[C@@H](O)[C@H](O)[C@H]2NC(C)=O)[C@H](O)[C@H](O)[C@H]1O [GlcNAcβ1–6-Galβ-OCD3] | 
<1% |  | TE-(GlcNAcβ1–6GalNAcα)TTSHSTPG | C2GnT1 activity (%) [3]: <1%; C2GnT2 activity (%) [4]: <1%
99% | 8% | TT-(GalNAcα)TVTPTPTG | 
270% | 10% | TTTV-(GalNAcα)TPTPTG | 
259% | 5% | TTTVTP-(GalNAcα)TPTG | 
